# Not all results are given here.
# Apaf-1 act = human Apaf-1 activation. O14727. Apaf-1 apoptosome caspase-3 activation, DEVD-Rh110 fluorescence; active compounds read low. activity change, negative = activation, % at 20 µM. 0.31% of 330,000 active;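 active means activity change at or below -40% at 20 µM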
#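 system = biochemical Apaf-1 apoptosome reconstitution | buffer or medium = 20 mM HEPES pH 7.5 with CHAPS, BSA | also added = dATP and cytochrome c as apoptosome triggers, (Z-DEVD)2-Rh110 substrate | incubation = 30 min compound preincubation and 50 min reaction, both room temperature | measured by = fluorescence, 540 nm emission, 480 nm excitation | read-out basis = Caspase-3 cleavage activity downstream of Apaf-1 activation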
# Rh110 act interf = interferes with Rh110 fluorescence, flagging false Apaf-1 activators. AID 504616. shares compounds with Apaf-1 act. Rh110 fluorescence interference, quenched caspase reaction, Ex480/Em540. fluorescence interference (activity change), % at 20 µM, hits read low. 980 tested, under 10 active;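 active means mean activity change at or below -40% when tested at 20 µM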
# Apaf-1 act conf2 = Apaf-1 (human) activation, single-dose confirmed; shares compounds with Apaf-1 act; reconstituted apoptosome caspase-3 activity, DEVD-Rh110 fluorescence; active compounds read low; activity change, negative = activation, % at 20 µM; 5% of 980 active;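 active means mean activity change at or below -40%, meaning activation of 40% or more, at 20 µM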
# Fluor interf act = counter-screen for Apaf-1 activators: fluorescence interference, dose response; fluorescence interference counterscreen, Apaf-1 activator assay; EC50, µM; 55 tested, under 10 active; shares compounds with Apaf-1 act; call rule not given here
# A number is an active result; n = inactive; x = no result shown.
SMILES,Apaf-1 act,Rh110 act interf,Apaf-1 act conf2,others
COC(=O)CCC(=O)OC1(C)C(=O)C=C2C=C(C3CC3)N(CCCOC(C)C)C=C2C1=O (stereo not given),n,x,x,
COc1ccc2cc1Oc1ccc(cc1)C[C@H]1c3c(cc(OC)c4c3Oc3c(ccc5c3[C@H](C2)N(C)CC5)O4)CCN1C,n,x,x,
CN(CC(=O)Nc1cccc(F)c1)C(=O)c1sc2ccccc2c1Cl,n,x,x,
CCN(CC)c1ccc(C=Nc2ccc(N(C)C)cc2)c(O)c1,n,x,x,
CCOc1nc2cnccc2n(CC(=O)Nc2ccccc2F)c1=O,-49,n,n,
COc1ccc(OCc2cc(C(=O)N3CCC(OC)CC3)no2)c2ccccc12,n,x,x,
Oc1cccc(C=Nc2cccc3ccccc23)c1O,n,x,x,
Cc1cc(C)cc(NC(=S)Nc2cccc3cnccc23)c1,n,x,x,
O=C(Nc1nnc(S(=O)(=O)N2CCOCC2)s1)c1ccccc1Br,-95,n,n,
Nc1c(C(=O)NCc2ccc(F)cc2)c2nc3ccccc3nc2n1CCCN1CCOCC1,n,x,x,
CCc1ccc2cccc3c2c1N=CN3C,n,x,x,
COc1cc(S(=O)(=O)Nc2ccccc2)ccc1NC=O,-49,n,n,
CCC(CO)Oc1cc(NCc2cccc(C(F)(F)F)c2)c2ncn(C(C)C)c2c1 (stereo not given),n,x,x,
N#Cc1c(N2CCCCC2)nc(N)c2c(N)nc3c(c12)CC(c1ccccc1)O3 (stereo not given),n,x,x,
CC(=O)c1ccc(NC(=O)c2cnsn2)cc1,-410,n,n,
CCCN1CCN(C(=S)Nc2ccccc2C(F)(F)F)CC1,-81,n,n,
COc1cc2nc(N3CCNCC3)nc(N)c2cc1OC,n,x,x,
O=C1C(Cl)=C(NC(=O)c2ccccc2)C(=O)C(Cl)=C1NC(=O)c1ccccc1,n,x,x,
NC(N)=N/N=C/c1ccc(OCc2ccccc2)c(OCc2ccccc2)c1,n,x,x,
COCC(C)N1C(=O)Cc2c1nc(N)c1c(N)nc(N3CCN(c4ccccc4F)CC3)c(C#N)c21 (stereo not given),n,x,x,
O=C(CCN1CCOCC1)N1CCCC(Nc2ccc(F)cc2)C1 (stereo not given),-56,n,n,
COc1cccc(-c2cc(C(F)(F)F)n3nc(N)nc3n2)c1,-44,n,n,
COc1ccc(CCNC(=O)COC(=O)c2cccs2)cc1OC,-163.2,n,n,
Cc1ccc(C(=O)NC(C(=O)Nc2ccccc2)c2ccccc2)cc1 (stereo not given),-55,n,n,
CN1CCN(C2=C(Cl)C(=O)C(c3cnc(N4CCCCC4)s3)=C(Cl)C2=O)CC1,n,x,x,
SMILES,Apaf-1 act,Rh110 act interf,Apaf-1 act conf2,others
CC1(C)Nc2ccc(O)cc2-c2c1ssc2=S,n,x,x,
O=C1C=C(c2ccc(OC(F)(F)F)cc2)C[C@@H](c2ccc(F)cc2)C1,n,x,x,
COc1ccc2nc(C)cc(N/N=C/c3ccc(F)cc3)c2c1,n,x,x,
CCN1CCN(Cc2ccc(NC(=O)c3cc(NC(=O)c4cncc(-c5cccs5)c4)cc(OC)c3)cc2C(F)(F)F)CC1,n,x,x,
CCN1CCN(Cc2ccc(NC(=O)c3cc(NC(=O)C4=NN(c5ccccc5)C(=O)C4)cc(OC)c3)cc2C(F)(F)F)CC1,n,x,x,
CCCCCC(=O)Nc1ccc(N2CCN(S(C)(=O)=O)CC2)cc1,-523,n,n,
COc1cccc2sc3cc(C#CC4(O)CCCCC4)ccc3c(=O)c12,n,x,x,
COc1cccc(-c2cn3nc4c(nc3n2)CCCC4)c1,n,x,x,
Clc1ccccc1OCc1nn2c(-c3ccncc3)nnc2s1,n,x,x,
CCOc1ccccc1NC(=O)COc1ccc2ccc(=O)oc2c1,-87,n,n,
C/C(=N\NC(=O)c1nnn(-c2nonc2N)c1-c1cccs1)c1ccc(C)cc1,-44,n,n,
Cc1cc(C)nc(NC(=O)CSc2nc3ccccc3o2)n1,-71,n,n,
CCOc1ccc2noc3c2c1C(=O)c1ccccc1-3,n,x,x,Fluor interf act=14
CSc1nncc(/C(C)=N\Nc2ccccc2)n1,n,x,x,
CCOC(=O)c1c(C)c(C(=O)NCC2CCCO2)c(C)n1C (stereo not given),-59,n,n,
C=C(C)C(=O)Nc1cccc(C2=NOC3(C2)C[C@@H](C(N)=O)N(C(=O)/C=C/C=C/C)C3)c1 (stereo not given in full),-326,n,-129,Fluor interf act=n
CCOc1cc(/C=C2\C(=O)N(c3ccc(C(N)=O)cc3)N=C2C)ccc1OC(=O)c1cccs1,n,x,x,
CCOC(=O)C1(Cc2ccccc2C)CCCN(C(=O)c2ccc3nccnc3c2)C1 (stereo not given),-330,n,n,
CCn1c(SCC(=O)N/N=C/C=C\c2ccco2)nc2ccccc21,n,x,x,
COc1ccc(CCN(C)C(=O)c2cccc(S(=O)(=O)NCc3ccccc3)c2)cc1OC,n,x,x,
COC(=O)c1c(C(C)=O)c(C)n(C)c1C,-343,n,n,
CC(=O)c1cccc(CN2CCN(C3CCCC3)C(CCO)C2)c1 (stereo not given),-300,n,n,
Cc1c(NC(=O)CSc2ccc3c(c2)OCCO3)c(=O)n(-c2ccccc2)n1C,-46,n,n,
O=C(/C=C/c1ccoc1)c1ccccc1O,-134,n,n,
Cc1ccc(F)cc1NC(=S)NCCc1ccccc1,-523,n,n,
SMILES,Apaf-1 act,Rh110 act interf,Apaf-1 act conf2,others
COC(=O)CCC(=O)OC1(C)C(=O)C=C2C=C(C3CC3)N(CCN3CCOCC3)C=C2C1=O (stereo not given),n,x,x,
O=C1NC(=O)[C@@H]2C3c4ccccc4C=CN3[C@H](C(=O)c3cccs3)[C@H]12 (stereo not given in full),n,x,x,
CN(Cc1ccc(F)cc1)Cc1nc(CCc2ccccc2)no1,-143,n,n,
O=C1CCCC2=C1C1(O)C(=O)c3ccccc3C1(O)O2 (stereo not given),n,x,x,
C=CCn1c(N)c(C(=O)NCC2CCCO2)c2nc3ccccc3nc21 (stereo not given),n,x,x,
Cc1ccc(NC(=O)c2ccc(OC(=O)COc3ccc(Cl)cc3C)cc2)cc1,-486,n,n,
COc1ccccc1CNS(=O)(=O)c1ccc(-c2cc(C)no2)cc1,n,x,x,
Oc1ccc(/C=N/Nc2cc(N3CCCC3)nc(N3CCCC3)n2)cc1O,n,x,x,
O=C(c1cccc(S(=O)(=O)N2CCN(c3ccc(F)cc3)CC2)c1)N1CCCCCCC1,n,x,x,
Oc1ccc(-c2csc(-c3c[nH]c4ccccc34)n2)c(O)c1,-276,n,n,
CC1=NN(Cc2ccccc2)C(=O)C1,n,x,x,
COC(=O)NCc1ccc(Cl)c(Cl)c1,-71,n,n,
CCc1ccccc1OC[C@@H](O)CN[C@H]1CCCc2ccccc21,n,x,x,
COC(=O)c1ccc2c(=O)n(CCCCCC(=O)N3CCN(c4ccccc4)CC3)c(=O)[nH]c2c1,n,x,x,
O=C1C=C(Nc2ccccc2)c2ccccc2C1=O,n,x,x,
COc1ccc2c(-c3ccc(OCCN4CCCCC4)cc3)c(-c3ccccc3OC)sc2c1,n,x,x,
CN(C)CCCN(C(=O)c1ccc(C(=O)c2ccccc2)cc1)c1nc2cc3c(cc2s1)OCO3,n,x,x,
Cn1c(SCc2ccc(F)cc2)nnc1-c1cnccn1,-156,n,n,
CC(C)(C)NC(=O)[C@@H]1C[C@@H]2CCCC[C@@H]2CN1C[C@@H](O)[C@H](Cc1ccccc1)NC(=O)[C@H](CC(N)=O)NC(=O)c1ccc2ccccc2n1,n,x,x,

# Assay outcomes as filed in PubChem.
